Laboratory results reported in ChEMBL document CHEMBL1133661, “Synthesis and in vitro anti-mycobacterium activity of N-alkyl-1, 2-dihydro-2-thioxo-3-pyridinecarbothioamides. Preliminary toxicity and pharmacokinetic evaluation” (J Med Chem, 2000).
Values after ≈ are worked out from the molar mass of the structure shown.

What was measured:
[1] = Mean residence time (MRT) in rats after intravenous administration; assay type: ADME, organism-based; settings: rat, in vivo
Summary of the method: (§1)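 Male Wistar rats (250-300 g), single 20 mg/kg i.v. dose in poly(ethylene glycol) 400, given through a permanent jugular-vein cannula that also served for blood sampling. Plasma levels measured by GC-MS (electron impact 70 eV; ions 233, 181, 168, 137, 104 monitored). Parameters derived by noncompartmental analysis.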

[2] = tested on: Mycobacterium avium; experiment: In Vitro antimicrobial activity against the Mycobacterium avium complex (MAC) Wild type strain AN1; assay type: functional
Summary of the method: (§2)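 MIC by radiometric broth dilution (BACTEC 460-TB) in 7H12 liquid medium containing 14C-palmitic acid. Growth read as 14CO2 release, recorded as growth index (0–999). Compounds stocked in DMSO; working solutions at 40-fold final concentration made in sterile distilled water. Ethambutol reference. MIC expressed in µg/mL.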

[3] = tested on: Mycobacterium avium; experiment: In Vitro antimicrobial activity against the Mycobacterium avium complex (MAC) Wild type strain AN2; assay type: functional; summary of the method: as §2
[4] = tested on: Mycobacterium avium; experiment: In Vitro antimicrobial activity against the Mycobacterium avium complex (MAC) strain ATCC 15769; assay type: functional; summary of the method: as §2
[5] = Volume of distribution in rats after intravenous administration; assay type: ADME, organism-based; settings: rat, in vivo, read-out: Vss; summary of the method: as §1
[6] = tested on: Mycobacterium avium; experiment: In Vitro antimicrobial activity against the Mycobacterium avium complex (MAC) Wild type strain AN3; assay type: functional; summary of the method: as §2
[7] = tested on: Mycobacterium tuberculosis; experiment: In Vitro antimicrobial activity against the Mycobacterium tuberculosis (MT) Wild type strain MT-1; assay type: functional; summary of the method: as §2
[8] = Clearance (CL) value in rats after intravenous administration.; assay type: ADME, organism-based; settings: rat, in vivo, read-out: CI; summary of the method: as §1
[9] = tested on: Mycobacterium avium; experiment: In Vitro antimicrobial activity against the Mycobacterium avium complex (MAC) Wild type strain ISS 486; assay type: functional; summary of the method: as §2
[10] = Area under curve (AUC) value of the compound; assay type: ADME; summary of the method: as §1
[11] = Elimination half life value after intravenous administration in rats; assay type: ADME, organism-based; settings: rat, in vivo; summary of the method: as §1
[12] = tested on: Mycobacterium tuberculosis; experiment: In Vitro antimicrobial activity against the Mycobacterium tuberculosis (MT) Wild type strain MT-2; assay type: functional; summary of the method: as §2
[13] = tested on: Mycobacterium tuberculosis; experiment: In Vitro antimicrobial activity against the Mycobacterium tuberculosis (MT) strain H-37-Rv ATCC; assay type: functional; summary of the method: as §2
[14] = Mean residence time (MRT) in rats after intravenous administration.; assay type: ADME, organism-based; settings: rat, in vivo; summary of the method: as §1
[15] = tested on: Mycobacterium avium; experiment: In Vitro antimicrobial activity against Mycobacterium avium complex (MAC) strain ATCC 15769; assay type: functional; summary of the method: as §2

CCCCCCC/N=C(\S)c1cccnc1S
MRT [1]: 28.9 min | MIC [2]: 4 µg/mL (≈ 14.9 µM) | MIC [3]: 4 µg/mL (≈ 14.9 µM) | MIC [4]: 2 µg/mL (≈ 7.45 µM) | Vd [5]: 1.28 L | MIC [6]: 4 µg/mL (≈ 14.9 µM) | MIC [7]: 2 µg/mL (≈ 7.45 µM) | clearance [8]: 50 mL/min | MIC [9]: 4 µg/mL (≈ 14.9 µM) | AUC [10]: 8250 ng·h/mL | half-life [11]: 28 min | MIC [12]: 2 µg/mL (≈ 7.45 µM) | MIC [13]: 0.5 µg/mL (≈ 1.86 µM)

CC[C@@H](CO)NCCN[C@@H](CC)CO [ETHAMBUTOL]
MIC [2]: 1 µg/mL (≈ 4.89 µM) | MIC [3]: 0.5 µg/mL (≈ 2.45 µM) | MIC [6]: 2 µg/mL (≈ 9.79 µM) | MIC [7]: < 2 µg/mL | MIC [9]: 2 µg/mL (≈ 9.79 µM) | MIC [12]: < 2 µg/mL | MIC [13]: < 2 µg/mL

CCCCCCCC/N=C(\S)c1cccnc1S
MIC [2]: 8 µg/mL (≈ 28.3 µM) | MIC [3]: 4 µg/mL (≈ 14.2 µM) | MIC [4]: 4 µg/mL (≈ 14.2 µM) | MIC [6]: 4 µg/mL (≈ 14.2 µM) | MIC [7]: 4 µg/mL (≈ 14.2 µM) | MIC [9]: 8 µg/mL (≈ 28.3 µM) | MIC [12]: 4 µg/mL (≈ 14.2 µM) | MIC [13]: 1 µg/mL (≈ 3.54 µM)

CCCCCCCCCC/N=C(\S)c1cccnc1S
MIC [2]: 32 µg/mL (≈ 103 µM) | MIC [3]: 32 µg/mL (≈ 103 µM) | MIC [4]: 16 µg/mL (≈ 51.5 µM) | MIC [6]: 32 µg/mL (≈ 103 µM) | MIC [7]: 64 µg/mL (≈ 206 µM) | MIC [9]: 32 µg/mL (≈ 103 µM) | MIC [12]: 64 µg/mL (≈ 206 µM) | MIC [13]: 16 µg/mL (≈ 51.5 µM)

OCC/N=C(\S)c1cccnc1S
MIC [2]: 4 µg/mL (≈ 18.7 µM) | MIC [3]: 8 µg/mL (≈ 37.3 µM) | MIC [4]: 8 µg/mL (≈ 37.3 µM) | MIC [6]: 4 µg/mL (≈ 18.7 µM) | MIC [7]: 4 µg/mL (≈ 18.7 µM) | MIC [9]: 8 µg/mL (≈ 37.3 µM) | MIC [12]: 8 µg/mL (≈ 37.3 µM) | MIC [13]: 2 µg/mL (≈ 9.33 µM)

CC/N=C(\S)c1cccnc1S
MIC [2]: 4 µg/mL (≈ 20.2 µM) | MIC [3]: 8 µg/mL (≈ 40.3 µM) | MIC [4]: 4 µg/mL (≈ 20.2 µM) | MRT [14]: 47.6 min | Vd [5]: 0.93 L | MIC [6]: 8 µg/mL (≈ 40.3 µM) | MIC [7]: 1 µg/mL (≈ 5.04 µM) | clearance [8]: 20 mL/min | MIC [9]: 4 µg/mL (≈ 20.2 µM) | AUC [10]: 18500 ng·h/mL | half-life [11]: 37.2 min | MIC [12]: 1 µg/mL (≈ 5.04 µM) | MIC [13]: 0.5 µg/mL (≈ 2.52 µM)

CCCCCCNC(=O)c1cccnc1S
MIC [4]: 8 µg/mL (≈ 33.6 µM) | MIC [7]: 8 µg/mL (≈ 33.6 µM) | MIC [12]: 16 µg/mL (≈ 67.1 µM) | MIC [13]: 8 µg/mL (≈ 33.6 µM)

CCCCCC/N=c1\ssc2ncccc12.CCCCCCn1sc2ncccc2c1=S
MIC [4]: 8 µg/mL | MIC [7]: 8 µg/mL | MIC [12]: 8 µg/mL | MIC [13]: 4 µg/mL

CCCCC/N=C(\S)c1cccnc1S
MIC [2]: 1 µg/mL (≈ 4.16 µM) | MIC [3]: 2 µg/mL (≈ 8.32 µM) | MIC [4]: 1 µg/mL (≈ 4.16 µM) | MIC [6]: 1 µg/mL (≈ 4.16 µM) | MIC [7]: 4 µg/mL (≈ 16.6 µM) | MIC [9]: 1 µg/mL (≈ 4.16 µM) | MIC [12]: 4 µg/mL (≈ 16.6 µM) | MIC [13]: 2 µg/mL (≈ 8.32 µM)

CCCCCCCCC/N=C(\S)c1cccnc1S
MIC [2]: 8 µg/mL (≈ 27 µM) | MIC [3]: 8 µg/mL (≈ 27 µM) | MIC [4]: 8 µg/mL (≈ 27 µM) | MIC [6]: 8 µg/mL (≈ 27 µM) | MIC [7]: 16 µg/mL (≈ 54 µM) | MIC [9]: 8 µg/mL (≈ 27 µM) | MIC [12]: 16 µg/mL (≈ 54 µM) | MIC [13]: 4 µg/mL (≈ 13.5 µM)

S=c1ssc2ncccc12
MIC [15]: 8 µg/mL (≈ 43.2 µM)

C/N=C(\S)c1cccnc1S
MIC [2]: 8 µg/mL (≈ 43.4 µM) | MIC [3]: 4 µg/mL (≈ 21.7 µM) | MIC [4]: 4 µg/mL (≈ 21.7 µM) | MIC [6]: 4 µg/mL (≈ 21.7 µM) | MIC [7]: 1 µg/mL (≈ 5.43 µM) | MIC [9]: 4 µg/mL (≈ 21.7 µM) | MIC [12]: 1 µg/mL (≈ 5.43 µM) | MIC [13]: 2 µg/mL (≈ 10.9 µM)

CCC/N=C(\S)c1cccnc1S
MIC [2]: 2 µg/mL (≈ 9.42 µM) | MIC [3]: 4 µg/mL (≈ 18.8 µM) | MIC [4]: 2 µg/mL (≈ 9.42 µM) | MIC [6]: 2 µg/mL (≈ 9.42 µM) | MIC [7]: 4 µg/mL (≈ 18.8 µM) | MIC [9]: 1 µg/mL (≈ 4.71 µM) | MIC [12]: 4 µg/mL (≈ 18.8 µM) | MIC [13]: 2 µg/mL (≈ 9.42 µM)

CCCCCCCCCCCCCCCC/N=C(\S)c1cccnc1S
MIC [2]: 8 µg/mL (≈ 20.3 µM) | MIC [3]: 8 µg/mL (≈ 20.3 µM) | MIC [4]: 8 µg/mL (≈ 20.3 µM) | MIC [6]: 8 µg/mL (≈ 20.3 µM) | MIC [7]: 16 µg/mL (≈ 40.5 µM) | MIC [9]: 8 µg/mL (≈ 20.3 µM) | MIC [12]: 32 µg/mL (≈ 81.1 µM) | MIC [13]: 16 µg/mL (≈ 40.5 µM)

CCCCCC/N=C(\S)c1cccnc1S
MIC [2]: 1 µg/mL (≈ 3.93 µM) | MIC [3]: 1 µg/mL (≈ 3.93 µM) | MIC [4]: 1 µg/mL (≈ 3.93 µM) | MIC [6]: 1 µg/mL (≈ 3.93 µM) | MIC [7]: 1 µg/mL (≈ 3.93 µM) | MIC [9]: 0.5 µg/mL (≈ 1.97 µM) | MIC [12]: 2 µg/mL (≈ 7.86 µM) | MIC [13]: 1 µg/mL (≈ 3.93 µM)

O=c1ssc2ncccc12
MIC [4]: 2 µg/mL (≈ 11.8 µM) | MIC [7]: 8 µg/mL (≈ 47.3 µM) | MIC [12]: 8 µg/mL (≈ 47.3 µM) | MIC [13]: 4 µg/mL (≈ 23.6 µM)

S/C(=N\C1CCCCC1)c1cccnc1S
MIC [2]: 4 µg/mL (≈ 15.8 µM) | MIC [3]: 4 µg/mL (≈ 15.8 µM) | MIC [4]: 4 µg/mL (≈ 15.8 µM) | MIC [6]: 4 µg/mL (≈ 15.8 µM) | MIC [7]: 4 µg/mL (≈ 15.8 µM) | MIC [9]: 4 µg/mL (≈ 15.8 µM) | MIC [12]: 1 µg/mL (≈ 3.96 µM) | MIC [13]: 0.5 µg/mL (≈ 1.98 µM)

CCCCCCn1sc2ncccc2c1=O
MIC [4]: 16 µg/mL (≈ 67.7 µM) | MIC [7]: 8 µg/mL (≈ 33.8 µM) | MIC [12]: 8 µg/mL (≈ 33.8 µM) | MIC [13]: 16 µg/mL (≈ 67.7 µM)

CCCC/N=C(\S)c1cccnc1S
MIC [2]: 4 µg/mL (≈ 17.7 µM) | MIC [3]: 4 µg/mL (≈ 17.7 µM) | MIC [4]: 1 µg/mL (≈ 4.42 µM) | MIC [6]: 4 µg/mL (≈ 17.7 µM) | MIC [7]: 4 µg/mL (≈ 17.7 µM) | MIC [9]: 2 µg/mL (≈ 8.84 µM) | MIC [12]: 4 µg/mL (≈ 17.7 µM) | MIC [13]: 4 µg/mL (≈ 17.7 µM)

CCCCCCCCCCCCCCCCCC/N=C(\S)c1cccnc1S
MIC [2]: 32 µg/mL (≈ 75.7 µM) | MIC [3]: 32 µg/mL (≈ 75.7 µM) | MIC [4]: 64 µg/mL (≈ 151 µM) | MIC [6]: 32 µg/mL (≈ 75.7 µM) | MIC [7]: 64 µg/mL (≈ 151 µM) | MIC [9]: 32 µg/mL (≈ 75.7 µM) | MIC [12]: 64 µg/mL (≈ 151 µM) | MIC [13]: 32 µg/mL (≈ 75.7 µM)
